Test results as given in article PMC8265689 (Journal of the American Chemical Society, 2021).

Columns and labels:
[1] = in MeOH, used as standard; cited from earlier work
DU-145 cells [2] = assay: Chou–Talalay synergy determination with vinblastine; assay type: cell-based, human; conditions: light conditions
Outline: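 DU-145 cells (7000/well, DMEM with 10% FBS and penicillin/streptomycin) were grown overnight (16 h, 37 °C, 5% CO₂). They were pretreated 1 h with test compound (10–1 μM) or vehicle (1% DMSO), then switched to vinblastine (10–0.5 nM) or vehicle, in quadruplicate. Blue light 460–470 nm for 20 min, then 72 h. MTT read at 570 nm, blank-subtracted, as percent effect. Chou–Talalay EC50 and CI computed per combination.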

DU-145 cells [3] = assay: DU-145 viability; assay type: cell-based, human; conditions: 5 μM, vinblastine 0–5 nM, blue light, Figure 7C
Outline: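 DU-145 cells (7000/well) were grown overnight, then given test compound (5 μM, 1% DMSO) in octuplicate for 1 h at 37 °C. Medium was replaced with vinblastine (5 nM; 2.5 or 5 nM in one set) or vehicle. Plates received blue LED light (460–470 nm, 20 min, 56 J/cm²) or were kept dark, then 72 h. MTT read at 570 nm, blank-normalized, as percent of vehicle control.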

Molecule | Quantum yield of singlet oxygen production (ΦΔ) [1] | synergism with vinblastine (Chou–Talalay) (DU-145 cells [2]) | synergy with vinblastine (viability) (DU-145 cells [3])
[Ru+2].c1ccc(-c2ccccn2)nc1.c1ccc(-c2ccccn2)nc1.c1ccc(-c2ccccn2)nc1 [[Ru(bpy)3]^2+] | 0.81 |  | 
[Ru(tpy)(Me2dppn)(py)](PF6)2 [Compound 27, reference compound] |  | weaker synergism | does not
